This is a sample that favours compounds with a hit; in the whole collection about 2.6% have one here.
NSD2 HMT inh: NSD2 histone methyltransferase inhibitors, primary screen, biochemical, AlphaScreen, single concentration, set 2; NSD2 peptide methylation, 120 min; inhibition, % at 12.5 µM; actives 0.54% (n = 310,000); AID 743445, 2014; in the data active = inhibition above about 50%
CASP6 VEID inh: human caspase-6 inhibitors, primary screen, biochemical, VEID-R110 fluorescence, single point, set 2; P55212; purified caspase-6, Z-VEID-R110 cleavage fluorescence; inhibition, % at 12.5 µM; actives 0.53% (n = 350,000); AID 686996, 2013;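 active = mean inhibition across replicates at least about 35%, with every replicate also reaching that limit, limit read from the data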
SIRT5 inh: SIRT5 desuccinylase inhibitors, primary screen, biochemical, fluorescence imaging, single point, set 5 | Purified SirT5, succinyl-peptide AMC, trypsin-coupled fluorescence | inhibition, % at 15 µM | actives 1.1% (n = 330,000); in the data active = inhibition above about 15%
Target sequence (Q9NXA8 whole entry, looked up): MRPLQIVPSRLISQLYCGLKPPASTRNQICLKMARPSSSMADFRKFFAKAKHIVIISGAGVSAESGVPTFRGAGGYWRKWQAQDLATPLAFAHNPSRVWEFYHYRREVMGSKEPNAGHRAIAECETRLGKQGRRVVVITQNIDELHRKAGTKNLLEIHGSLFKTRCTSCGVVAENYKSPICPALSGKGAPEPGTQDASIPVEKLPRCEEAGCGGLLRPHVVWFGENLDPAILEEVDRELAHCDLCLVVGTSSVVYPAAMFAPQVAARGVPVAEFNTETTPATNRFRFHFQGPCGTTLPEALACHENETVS
UCH37 inh: inhibitors of human UCH37 deubiquitinase, primary screen, biochemical, Ub-AMC cleavage, fluorescence; Ubiquitin carboxyl-terminal hydrolase isozyme L5 (Homo sapiens), Q9Y5K5; purified proteasome/UCH37; inhibition, % (no concentration beside the values); actives 0.33% (n = 330,000); AID 588478, 2011;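 active = mean inhibition over replicate wells above about 20%, limit read from the data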
Target sequence (Q9Y5K5 whole entry, looked up): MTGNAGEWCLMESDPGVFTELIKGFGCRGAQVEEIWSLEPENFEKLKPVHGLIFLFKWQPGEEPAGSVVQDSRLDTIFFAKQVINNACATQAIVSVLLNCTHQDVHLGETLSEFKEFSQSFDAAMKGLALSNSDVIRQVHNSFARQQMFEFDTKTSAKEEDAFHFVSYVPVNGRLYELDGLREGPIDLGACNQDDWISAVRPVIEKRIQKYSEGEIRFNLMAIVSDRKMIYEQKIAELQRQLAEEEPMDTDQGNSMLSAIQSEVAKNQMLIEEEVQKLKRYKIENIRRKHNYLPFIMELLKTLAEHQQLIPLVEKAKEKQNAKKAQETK
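Assay system: Proteasome-bound UCH37. Buffer or medium: pH 7.4 Tris-HCl (50 mM) with ovalbumin, ATP-MgCl2, DTT. Incubation: 30 min preincubation with enzyme, 25 min cleavage at room temperature. Measured by: fluorescence, ex 355 nm, em 460 nm. Read-out basis: percent inhibition. Control set: wells without proteasome as full block, compound-free enzyme plus substrate as uninhibited.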
FGF22 binding: binders of human FGF22 protein, primary screen, FGF22 synaptogenesis inhibitor project, biophysical, thermal shift, single point; recombinant FGF22 thermal shift, SYPRO orange fluorescence; percent of sucrose octasulfate shift, DMSO zero; activity (Tm shift, normalised), % at 9.99 µM; actives 1.5% (n = 340,000); AID 651658, 2012;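 active = mean Tm shift, scaled 0 neutral to 100 positive control, at about 1.3% or above, every replicate too, limit read from the data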
A number is an active result; i = inactive; nt = not tested or not shown; ! = not confirmed by another sample.

SMILES	NSD2 HMT inh	CASP6 VEID inh	SIRT5 inh	UCH37 inh	FGF22 binding
C[C@@H]1CN([C@H](C)CO)C(=O)c2cc(NC(=O)Nc3ccc4c(c3)OCO4)ccc2O[C@@H](C)CCCCO[C@H]1CN(C)S(=O)(=O)c1cccs1	nt	i	17.9	nt	i
COc1ccc(C=NNC(=O)c2nc(-c3ccccc3)cc(-c3ccccc3)n2)cc1	nt	nt	nt	i	nt
COc1ccc(S(=O)(=O)Nc2ccc3c(c2)CC(=O)N([C@H](C)CO)C[C@H](C)[C@H](CN(C)S(=O)(=O)c2ccc(F)cc2)O3)cc1	nt	nt	nt	nt	i
C[C@@H]1CN([C@H](C)CO)C(=O)c2cc(C#C[C@@H](C)O)cnc2O[C@H]1CN(C)CC1CCCCC1	nt	i	i	nt	i
CC1CCCN(C(=O)COC(=O)C2CCN(S(=O)(=O)c3c(Cl)cccc3Cl)CC2)C1 (configuration not stated)	i	i	18	i	i
CC1(C)C2CC=C(/C=N/NC(=O)c3ccccc3O)C1C2 (configuration not stated)	i	i	i	nt	43.0
Clc1ccc(CNc2ncnc3[nH]ncc23)c(Cl)c1	nt	i	nt	i	43
O=C(CN1C(=O)c2ccccc2C1=O)Nc1cc([N+](=O)[O-])ccc1O	i	i	i	i	44.0
CCc1cc(Cn2nc(-c3ccccc3C)cc2C(=O)O)on1	nt	nt	nt	i	i
CCC(=O)Nc1ccc(C(C)=NNC(=O)c2ccc(C)s2)cc1	nt	nt	nt	i	nt
CCCCCCCCCc1conc1C(=O)/C=C/c1ccco1	nt	67.2	nt	nt	i
COc1ccc(NC(=O)N(Cc2cc3cc(C)ccc3[nH]c2=O)CC2CCCO2)cc1 (configuration not stated)	i	i	i	i	i
COc1ccc(S(=O)(=O)Nc2ccc3c(c2)C(=O)N([C@@H](C)CO)C[C@@H](C)[C@H](CN(C)S(=O)(=O)c2ccc(OC)cc2)OCCCC[C@H](C)O3)cc1	nt	nt	nt	nt	i
COc1cccc(S(=O)(=O)N2CCCCN3[C@@H](CO)[C@@H](c4ccc(-c5cccnc5)cc4)[C@@H]3C2)c1	nt	i	i	nt	i
C[C@@H]1CN([C@@H](C)CO)C(=O)c2cc(C#Cc3cccc(F)c3)cnc2O[C@@H]1CN(C)C(=O)c1ccccc1F	nt	i	i	nt	i
O=C(NN=Cc1cc([N+](=O)[O-])c(N2CCOCC2)cc1N1CCOCC1)c1cccnc1	nt	nt	nt	23.0	nt
COc1ccccc1NC(=O)N[C@@H]1CC[C@H](CCn2cc(-c3cccnc3)nn2)O[C@@H]1CO	nt	i	i	nt	i
CN(C)CCN(Cc1cccs1)S(=O)(=O)c1csc(C(N)=O)c1	i	i	33	i	i
Nc1cccc2cc(S(=O)(=O)O)ccc12	128.7	64.3	57.2	i	i
CCCCCC(=O)NN=C(C)c1ccc(Cl)cc1	nt	nt	nt	i	nt
C[C@@H]1CN([C@@H](C)CO)C(=O)c2cc(-c3cncnc3)cnc2O[C@H]1CN(C)Cc1ccccc1	nt	i	i	nt	i
Cc1ccc(S(=O)(=O)Nc2ccc3c(c2)C(=O)N([C@H](C)CO)C[C@@H](C)[C@H](CN(C)Cc2ccc(C(F)(F)F)cc2)OCCCC[C@H](C)O3)cc1	nt	i	i	nt	i
C[C@H]1CCCCO[C@H](CN(C)S(=O)(=O)c2cccs2)[C@@H](C)CN([C@@H](C)CO)C(=O)c2cc(NS(=O)(=O)c3ccc(Cl)cc3)ccc2O1	nt	i	i	nt	i
C[C@@H]1CN([C@@H](C)CO)C(=O)c2cc(N(C)C)ccc2O[C@H]1CN(C)C(=O)Nc1ccc(F)cc1	nt	i	i	nt	i
CN1CCn2cnc(C(=O)N[C@@H](Cc3ccccc3)C(=O)OC(C)(C)C)c2C1=O	nt	i	nt	nt	43.6
SMILES	NSD2 HMT inh	CASP6 VEID inh	SIRT5 inh	UCH37 inh	FGF22 binding
COc1cccc(S(=O)(=O)N2CC[C@H]3[C@@H](CO)N(C)c4ccc(C5=CCCCC5)cc4[C@H]32)c1	nt	nt	nt	nt	i
COc1ccc2c3c(n(C)c2c1)[C@@H](CO)NCC31CN(S(=O)(=O)c2ccccc2)C1	nt	nt	nt	nt	i
CC1(C)CC(=O)C2=C(C1)Nc1ccccc1NC2	i	i	i	i	i
C[C@H](CO)N1C[C@H](C)[C@H](CN(C)C(=O)c2ccccc2F)Oc2ncc(Br)cc2C1=O	nt	i	26!	nt	i
COc1ccc(CNC(=O)C2(CC3CC(c4ccccc4)=NO3)CCN(C(=O)C3CCCC3)CC2)cc1 (configuration not stated)	nt	i	i	30	i
COc1ccc(-c2nc(S(=O)(=O)c3ccccc3)c(N3CCN(C)CC3)o2)cc1	i	i	nt	nt	46.5
COc1ccc(C#Cc2ccc3c(c2)O[C@H](CN(C)C(=O)Nc2cccc(OC)c2)[C@@H](C)CN([C@H](C)CO)S3(=O)=O)cc1	nt	i	16.9	nt	i
O=C(Nc1ccccc1)Nc1cccc(C(F)(F)F)c1	i	i	i	i	44
O=C(CSc1nnc(-c2ccco2)o1)N1CCN(c2ccccc2)CC1	i	i	i	i	43.0
C[C@H](CO)N1C[C@H](C)[C@@H](CN(C)Cc2ccccc2)Oc2cc(C3=CCCC3)ccc2S1(=O)=O	nt	i	17	nt	i
CO[C@H]1CN(C)C(=O)c2cc(NC(=O)Nc3cc(F)ccc3F)ccc2OC[C@@H](C)N(C)C[C@@H]1C	nt	i	i	nt	i
Cc1ccc(S(=O)(=O)N(C)C[C@H]2Oc3c(NS(=O)(=O)c4ccccc4)cccc3C(=O)N([C@@H](C)CO)C[C@H]2C)cc1	nt	i	i	nt	i
COc1ccc(Cc2nnc(NS(=O)(=O)c3ccc([N+](=O)[O-])cc3)s2)cc1	nt	i	i	i	i
CCOC(=O)c1cnc2c(cnn2C)c1Cl	i	i	i	i	43.5
O=C(c1cccc(S(=O)(=O)N2CCCCCC2)c1)N1CCN(c2ccccc2F)CC1	i	47.9	i	i	i
CCOC(=O)C1=CCN(S(=O)(=O)c2ccc(C)cc2)C1c1cccc(Br)c1 (configuration not stated)	nt	i	28.8	nt	i
O=S(=O)(c1ccc(F)cc1)N1CCCCN2[C@H](C1)[C@H](c1ccc(C#CC3CCCC3)cc1)[C@@H]2CO	nt	i	17.5	nt	i
Cc1ccc(-n2nnnc2SCC(=O)NC2CC2)cc1C	nt	57	i	i	i
C[C@@H]1CCCCO[C@@H](CN(C)C(=O)Nc2ccc(C(F)(F)F)cc2)[C@H](C)CN([C@H](C)CO)C(=O)c2cc(NS(=O)(=O)c3ccc(F)cc3)ccc2O1	nt	i	i	nt	i
COc1ccc(-n2c(N)c(C(=O)NCC3CCCO3)c3nc4ccccc4nc32)c(OC)c1 (configuration not stated)	i	nt	nt	i	nt
COc1ccccc1NC(=O)COC(=O)c1cc2c(s1)CCC2	i	63.9	i	i	i
C[C@@H]1CCCCO[C@@H](CN(C)S(C)(=O)=O)[C@H](C)CN([C@@H](C)CO)C(=O)c2cc(NS(C)(=O)=O)ccc2O1	nt	nt	nt	nt	i
COc1ccc(NC(=O)Nc2ccc3c(c2)C(=O)N([C@@H](C)CO)C[C@@H](C)[C@@H](CN(C)S(=O)(=O)c2ccc(C)cc2)O3)cc1	nt	i	19	nt	i
CCCC[C@@H]1C=C(C(=O)O)[C@H](c2ccc3c(c2)OCO3)N1S(=O)(=O)c1ccc(C)cc1	nt	i	i	i	1.8
COc1ccccc1NC(=O)N[C@H]1CC[C@H](CCNC(=O)c2ccc3c(c2)OCO3)O[C@@H]1CO	nt	i	19.3	nt	i
